The list is not random: actives were taken first. Their share in the collection is about 1.5%.
MLL AF4-AF9 inh – blocks AF4 peptide binding to human AF9; P42568; AlphaScreen, biotin-AF4 peptide binding to FLAG-AF9; inhibition, % at 10 µM; actives 0.47% (n = 350,000);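 active = every replicate reaching a set inhibition limit, whatever the replicate mean, cut at about 25% in these data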;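 also: 0% = plate neutral control median and 100% = total signal loss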
S100A4 inh HTS – S100A4-myosin IIA interaction inhibition. P26447. S100A4/TAMRA-MyoIIA peptide fluorescence polarization. inhibition, % at 10.7 µM. actives 0.14% (n = 360,000). AID 652163;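 active = mean inhibition of at least 70% across replicates, with every replicate also reaching that level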
Target sequence (P26447 whole entry, looked up): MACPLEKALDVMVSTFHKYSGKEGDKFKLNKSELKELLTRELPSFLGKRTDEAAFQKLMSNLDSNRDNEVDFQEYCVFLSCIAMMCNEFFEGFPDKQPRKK
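Material: S100A4 monomer (human). Medium: Calcium-containing HEPES buffer, pH 7.2. Probe or stimulus: labelled myosin peptide probe, 5 nM. Compound dosing: one concentration per compound. Timing: polarization read 5 min after assay mix addition, stable 5–60 min. Benchmarks: DMSO as neutral control, TFP as positive control.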
dFosB act-1 – activators of mouse delta FosB homodimer; purified delta FosB, TAMRA-CDK5 oligo fluorescence polarization; percent of positive-control signal above neutral wells; actives 0.99% (n = 340,000); activation, % at 25 µM;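 active = mean activation above about 17%, with every replicate also reaching it, limit read from the data, passing the limit was not always enough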
Target sequence (P13346 whole entry, looked up): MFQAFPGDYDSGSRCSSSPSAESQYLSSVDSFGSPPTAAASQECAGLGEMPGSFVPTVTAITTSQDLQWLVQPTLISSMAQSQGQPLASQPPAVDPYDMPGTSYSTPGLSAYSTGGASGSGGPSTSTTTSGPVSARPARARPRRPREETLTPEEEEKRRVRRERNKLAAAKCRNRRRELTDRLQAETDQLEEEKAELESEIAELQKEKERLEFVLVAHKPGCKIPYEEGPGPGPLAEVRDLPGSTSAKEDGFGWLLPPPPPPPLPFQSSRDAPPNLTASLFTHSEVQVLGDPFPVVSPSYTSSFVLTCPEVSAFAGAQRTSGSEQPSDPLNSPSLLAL
RAD52 anneal inh – blocks human RAD52 DNA annealing; P43351; AID 651710; inhibition, % at 18.7 µM; recombinant RAD52 DNA annealing, FRET fluorescence; actives 0.46% (n = 360,000);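 active = every replicate showing at least 50% inhibition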
RAD54 branch – RAD54 (human) branch migration inhibition. AID 602329. actives 0.14% (n = 360,000). Q92698. RAD54 Holliday junction branch migration, FAM/BHQ fluorescence. inhibition, % at 10.4 µM;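 active = mean normalized replicate activity at least 40 and at least half of replicates scoring 40 or more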;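 also: 0% = median of neutral control wells and 100% = median of positive control wells; inhibitors cause a drop in the FAM fluorescence signal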
dFosB act-2 – delta FosB (mouse) homodimer activation | activation, % at 24.9 µM | 2,400 tested, under 10 active | AID 588690 | purified delta FosB, TAMRA-CDK5 oligo fluorescence polarization; normalised: neutral wells 0, positive control 100 | shares compounds with dFosB act-1;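 active = highest replicate activation at or above 34% and every replicate reaching that threshold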;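 also: higher polarization means more probe DNA bound by delta FosB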
* marks the source's active call; other numbers are inactive results; u = inconclusive; x = no result shown.

SMILES | MLL AF4-AF9 inh | S100A4 inh HTS | dFosB act-1 | RAD52 anneal inh | RAD54 branch | dFosB act-2
COCCNC(=O)C[C@H]1C[C@H]2c3cc(NC(=O)C4CCOCC4)ccc3O[C@H]2[C@H](CO)O1 | 2 | 3 | x | -4 | -11 | x
COc1cc(/C=C2\SC(=S)N(Nc3ccccc3)C2=O)ccc1O | x | x | u | x | -61 | x
Cc1ccc(NC(=O)Cn2nnc(C(=O)NCc3cccs3)c2N)cc1Cl | -4 | -3 | 12 | -7 | -5 | x
COCC#Cc1cnc2c(c1)C(=O)N([C@@H](C)CO)C[C@H](C)[C@@H](CN(C)S(=O)(=O)c1cn(C)cn1)O2 | -1 | -4 | x | -8 | x | x
Nc1nonc1-n1nnc(C(=O)N/N=C/c2c(F)cccc2Cl)c1-c1ccc2c(c1)OCO2 | 0 | -3 | 4 | 5 | 7 | x
CCOc1cc(/C=C/c2cccc[n+]2C)ccc1OCC(=O)Nc1ccc(C)cc1 | 5 | 2 | 0 | -5 | 14 | x
CC(=O)c1cccc(NC(=O)C2=CC(c3cccs3)=NS(=O)(=O)N2C)c1 | 3 | 20 | -1 | -7 | 8 | x
CC(=O)c1ccc(OCC(O)CN2CCN(CCN3C(=O)c4cccc5cccc(c45)C3=O)CC2)cc1 (stereo unspecified) | x | x | 38* | x | x | -5
Cc1noc(C)c1NC(=O)Nc1ccc2c(c1)C(=O)N(C)[C@H]1CC[C@H](CC(=O)N(C)C)O[C@H]1CO2 | 0 | 10 | x | -3 | 8 | x
N#CCC(=O)N/N=C/c1cn(Cc2ccc(Cl)c(Cl)c2)c2ccccc12 | 0 | 5 | 51* | -6 | 4 | -1
CCC(=O)NC(=S)Nc1ccc(NC(=O)c2cc3ccccc3o2)c(OC)c1 | -2 | 3 | 67* | -5 | x | 6
C[C@H](CO)N1C[C@H](C)[C@H](CN(C)S(=O)(=O)Cc2ccccc2)OCc2ccccc2-c2c(n(C)c3ccccc23)C1=O | 8 | 17 | x | 11 | 7 | x
Cc1ccc(C)c(NC(=O)CCC(=O)NNS(=O)(=O)c2ccc(Cl)cc2)c1 | 0 | 20 | 23* | 5 | 9 | -1
CN(c1ccccc1)S(=O)(=O)c1nnc(NC(=O)COc2ccccc2F)s1 | 2 | -1 | 33* | -27 | 5 | 8
COc1ccc2cc(CN(CC3CCCO3)S(=O)(=O)c3ccccc3)c(=O)[nH]c2c1 (stereo unspecified) | x | x | -11 | x | -6 | x
COC(=O)CNc1nc(Cl)nc(Nc2ccc(Cl)cc2)n1 | -4 | 0 | 48* | 0 | -7 | 7
O=C(CCn1c(=O)c2ccccc2n(Cc2cccnc2)c1=O)NCc1ccc2c(c1)OCO2 | x | x | -5 | x | 1 | x
COc1ccc(C)cc1NC(=O)Nc1ccc2c(c1)CCC2 | 3 | 7 | 23* | -6 | 7 | 1
COc1ccc2c3c([nH]c2c1)[C@@H](CO)N(C(=O)c1ccncc1)CC31CCN(C(=O)Nc2cccc(F)c2)CC1 | -1 | 13 | x | -19 | x | x
CC(C)C[C@H]1CNC(=S)N1CC1CCCN1C[C@H](Cc1ccccc1)N1C[C@H](Cc2ccc(O)cc2)N(CC2CCCCC2)C1=S (stereo partly specified) | 2 | 0 | 59* | -10 | 7 | 2
O=C(Cn1nc(C(=O)O)c2ccccc2c1=O)Nc1cccc(Br)c1 | 0 | 0 | 0 | -9 | -6 | x
O=C(COc1ccccc1C(=O)O)Nc1nc2ccc([N+](=O)[O-])cc2s1 | -2 | 0 | 25* | -16 | -1 | 0
C[C@H](CO)N1C[C@H](C)[C@H](CN(C)S(=O)(=O)c2cn(C)cn2)Oc2ccc(NC(=O)Cn3cnnn3)cc2CC1=O | 0 | 5 | x | -9 | -2 | x
Cc1ccc(S(=O)(=O)N(C)C[C@H]2OCCCC[C@@H](C)Oc3ccc(NC(=O)Nc4ccccc4)cc3C(=O)N([C@H](C)CO)C[C@H]2C)cc1 | 0 | -3 | x | -1 | 0 | x
CCC(=O)N1[C@H](CO)[C@H](c2ccc(-c3ccc(F)cc3)cc2)[C@@H]1CN(C)C(C)=O | -2 | -23 | x | -18 | 1 | x
SMILES | MLL AF4-AF9 inh | S100A4 inh HTS | dFosB act-1 | RAD52 anneal inh | RAD54 branch | dFosB act-2
NC(=O)C1CCN(C2=C(NS(=O)(=O)c3ccccc3)C(=O)c3ccccc3C2=O)CC1 | 13 | -1 | -6 | -11 | x | x
O=C(C[C@@H]1CC[C@@H]2[C@H](COC[C@H](O)CN2S(=O)(=O)c2cccc(Cl)c2)O1)NCc1ccncn1 | -2 | 5 | x | -4 | -6 | x
O=C(Nc1nc2c(s1)CN(Cc1ccccc1)CC2)C1CCCC1 | 7 | -1 | 24* | -30 | x | 1
COc1ccc(-c2nnc(SCC(=O)c3ccc(O)cc3O)o2)cc1 | -8 | 1 | 40* | -18 | 3 | 1
O=C(C[C@@H]1CC[C@H]2NC[C@H](O)COC[C@@H]2O1)NCCN1CCCC1 | 3 | 9 | x | -9 | x | x
CCn1c(=S)sc2c(=O)n(CC(=O)Nc3cccc(Cl)c3)c(C)nc21 | -2 | 0 | 8 | -7 | -8 | x
Cc1ccccc1OCCOc1cccc(/C=N/NC(=O)Cc2nnc(N)s2)c1 | x | x | 49* | x | 7 | -1
O=C(N/N=C/c1cc2c(cc1Br)OCO2)c1c[nH]c2ccccc12 | x | x | 29* | x | x | 2
Cc1ccccc1OCc1nc(-c2ccc(NC(=O)c3ccc4c(c3)OCO4)cc2)no1 | x | x | 19* | x | 3 | 0
C[C@@H]1CN([C@H](C)CO)C(=O)CCCn2nncc2CO[C@H]1CN(C)C(=O)CCCN(C)C | -15 | 7 | x | 0 | x | x
NC(=O)c1nsc(C(=O)N(c2ccccc2F)C(C(=O)NCc2ccccc2)c2ccc(O)cc2)c1N (stereo unspecified) | 0 | -5 | 32* | -3 | 3 | 4
O=C(Nc1ccc(-c2nc3cccnc3s2)cc1)c1ccc(Br)o1 | -2 | -2 | 35* | -65 | 0 | -7
COc1ccccc1-c1ccc2c(c1)[C@@H]1[C@@H](CCN1S(=O)(=O)c1ccccc1F)[C@H](CO)N2 | -4 | -7 | x | 37 | 8 | x
O=S(=O)(NC[C@@H]1CC[C@@H]2[C@@H](CN2Cc2ccccc2C(F)(F)F)O1)c1ccccc1 | -4 | -3 | x | -5 | x | x
C[C@@H]1CN([C@H](C)CO)C(=O)c2cc(NC(=O)CCN3CCOCC3)ccc2O[C@H]1CN(C)C | -3 | -1 | x | 5 | -13 | x
COc1ccccc1S(=O)(=O)Nc1ccc2c(c1)OC[C@H](C)NC[C@H](C)[C@H](OC)CN(C)C2=O | -1 | 12 | x | -11 | 1 | x
COc1cccc(NC(=O)N[C@@H]2C=C[C@@H](CC(=O)N3CCN(C)CC3)O[C@@H]2CO)c1 | -5 | 86* | x | 6 | x | x
O=C(Cc1ccccc1)NC(NC(=S)Nc1cc(Cl)ccc1Cl)C(Cl)(Cl)Cl (stereo unspecified) | x | x | 22* | x | 0 | 0
C[C@H](NC(=O)C[C@H]1C=C[C@H](NC(=O)C2CCOCC2)[C@H](CO)O1)c1ccccc1 | -1 | -2 | x | 9 | 1 | x
O=C(/C=C/c1ccc(F)cc1)NC(=S)NNC(=O)c1cnccn1 | 3 | -2 | -14 | -9 | x | x
CCc1nnc(NC(=O)c2ccc(-c3cccc(C(F)(F)F)c3)o2)s1 | x | x | 19* | x | -13 | 3
